Source: ChEMBL document CHEMBL4004797, “Design and synthesis of formononetin-dithiocarbamate hybrids that inhibit growth and migration of PC-3 cells via MAPK/Wnt signaling pathways” (Eur J Med Chem, 2017)
The source made the active and inactive calls. The calls are words filed in the database; no cut-off is given here.

Tests used:
[1] = test system: MGC-803; experiment: Cytotoxicity against human MGC803 cells assessed as inhibition of cell viability after 48 hrs by MTT assay; type: functional, cell-based; conditions: MGC-803, 48 h
In short: (§1)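 Cells grown in RPMI 1640 with 10% FBS, penicillin and streptomycin at 37 °C under 5% CO2. After 24 h, medium replaced with medium containing various concentrations. Exposure 48 h, then MTT read-out at 570 nm. IC50 is the concentration giving 50% proliferation inhibition, from dose-response curves; mean ± SD of three independent experiments.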

[2] = test system: ECa-109 cell line; experiment: Cytotoxicity against human EC109 cells assessed as inhibition of cell viability after 48 hrs by MTT assay; type: functional, cell-based; conditions: ECa-109, 48 h; in short: as §1
[3] = test system: PC-3; experiment: Cytotoxicity against human PC3 cells assessed as inhibition of cell viability after 48 hrs by MTT assay; type: functional, cell-based; conditions: for IC50: PC-3, 48 h; in short: as §1
[4] = test system: GES1; experiment: Cytotoxicity against human GES-1 cells assessed as inhibition of cell viability after 48 hrs by MTT assay; type: cell-based; conditions: GES1, 48 h; in short: as §1
[5] = test system: PC-3; experiment: Cytotoxicity against human PC3 cells assessed as inhibition of cell growth at 2.5 uM after 6 to 12 hrs by MTT assay; type: functional, cell-based
[6] = test system: PC-3; experiment: Anticlonogenic activity against human PC3 cells assessed as colony formation efficiency at 2.5 uM after 1 week by crystal violet staining-based assay relative to control; type: functional
In short: (§2)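 PC-3 cells seeded, grown 24 h, then given fresh medium containing a range of concentrations and treated for one week. Washed with PBS, fixed in 4% paraformaldehyde, stained with 0.1% crystal violet, imaged. Colonies counted and colony formation efficiency calculated relative to control. Three independent experiments.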

[7] = test system: PC-3; experiment: Anticlonogenic activity against human PC3 cells at 2.5 uM after 1 week by crystal violet staining-based assay; type: functional, cell-based; in short: as §2
[8] = organism: Homo sapiens; experiment: Inhibition of ERK phosphorylation in human PC3 cells after 48 hrs by Western blot analysis; type: cell-based
In short: (§3)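 PC-3 cells exposed 48 h to 0, 0.1, 0.5 or 2.5 μM. RIPA lysates, BCA protein assay, SDS-PAGE, nitrocellulose transfer, 5% milk block, primary antibodies overnight at 4 °C against p-ERK, p-c-Jun, c-Myc, p38 and p-p38, secondary 1:5000 for 2 h, ECL detection. Levels quantified from three independent experiments.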

[9] = molecular target: Transcription factor Jun (Homo sapiens) (UniProt P05412); experiment: Inhibition of c-Jun phosphorylation in human PC3 cells after 48 hrs by Western blot analysis; type: cell-based; in short: as §3
Chain of Transcription factor Jun (Homo sapiens) (P05412 whole entry): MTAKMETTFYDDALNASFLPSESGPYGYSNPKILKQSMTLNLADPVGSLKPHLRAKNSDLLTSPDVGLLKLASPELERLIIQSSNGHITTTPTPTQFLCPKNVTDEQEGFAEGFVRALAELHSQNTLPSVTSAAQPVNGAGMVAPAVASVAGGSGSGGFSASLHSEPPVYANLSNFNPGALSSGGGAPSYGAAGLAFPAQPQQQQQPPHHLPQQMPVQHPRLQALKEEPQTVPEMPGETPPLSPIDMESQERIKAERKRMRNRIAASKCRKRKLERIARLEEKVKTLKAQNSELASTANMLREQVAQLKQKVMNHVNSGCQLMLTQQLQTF

[10] = test system: PC-3; experiment: Downregulation of p38 levels in human PC3 cells after 48 hrs by Western blot analysis; type: functional, cell-based; in short: as §3
[11] = molecular target: MAP kinase p38 (Homo sapiens) (UniProt O15264+Q15759+Q16539+P53778); experiment: Inhibition of p38 phosphorylation in human PC3 cells after 48 hrs by Western blot analysis; type: cell-based; in short: as §3
[12] = test system: PC-3; experiment: Cell cycle arrest in human PC3 cells assessed as accumulation at G1 phase at 0.1 uM after 48 hrs by propidium iodide staining-based flow cytometric method (reference value: 54.65%); type: functional
[13] = test system: PC-3; experiment: Cell cycle arrest in human PC3 cells assessed as accumulation at S phase at 0.1 uM after 48 hrs by propidium iodide staining-based flow cytometric method (reference value: 26.54%); type: functional
[14] = test system: PC-3; experiment: Cell cycle arrest in human PC3 cells assessed as accumulation at G2 phase at 0.1 uM after 48 hrs by propidium iodide staining-based flow cytometric method (reference value: 18.31%); type: functional
[15] = test system: PC-3; experiment: Cell cycle arrest in human PC3 cells assessed as accumulation at G1 phase at 0.5 uM after 48 hrs by propidium iodide staining-based flow cytometric method (reference value: 54.65%); type: functional
[16] = test system: PC-3; experiment: Cell cycle arrest in human PC3 cells assessed as accumulation at S phase at 0.5 uM after 48 hrs by propidium iodide staining-based flow cytometric method (reference value: 26.54%); type: functional
[17] = test system: PC-3; experiment: Cell cycle arrest in human PC3 cells assessed as accumulation at G2 phase at 0.5 uM after 48 hrs by propidium iodide staining-based flow cytometric method (reference value: 18.31%); type: functional
[18] = test system: PC-3; experiment: Cell cycle arrest in human PC3 cells assessed as accumulation at G1 phase at 2.5 uM after 48 hrs by propidium iodide staining-based flow cytometric method (reference value: 54.65%); type: functional
[19] = test system: PC-3; experiment: Cell cycle arrest in human PC3 cells assessed as accumulation at S phase at 2.5 uM after 48 hrs by propidium iodide staining-based flow cytometric method (reference value: 26.54%); type: functional
[20] = test system: PC-3; experiment: Cell cycle arrest in human PC3 cells assessed as accumulation at G2 phase at 2.5 uM after 48 hrs by propidium iodide staining-based flow cytometric method (reference value: 18.31%); type: functional
[21] = test system: PC-3; experiment: Downregulation of cyclin D1 levels in human PC3 cells after 48 hrs by Western blot method; type: functional, cell-based
In short: (§4)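 PC-3 cells treated 48 h at 0, 0.1, 0.5 or 2.5 μM, then lysed in RIPA buffer with protease inhibitors. Protein measured by BCA, separated by SDS-PAGE, transferred to nitrocellulose, blocked in 5% milk, probed overnight at 4 °C for cyclin D1, CDK4, cyclin A and cyclin B1, detected by ECL. Bands quantified; three independent experiments.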

[22] = test system: PC-3; experiment: Downregulation of CDK4 levels in human PC3 cells after 48 hrs by Western blot method; type: functional, cell-based; in short: as §4
[23] = test system: PC-3; experiment: Induction of apoptosis in human PC3 cells assessed as early apoptotic cells at 0.1 uM after 48 hrs by annexin V-FITC/propidium iodide staining-based flow cytometric method (reference value: 4.7%); type: functional
[24] = test system: PC-3; experiment: Induction of apoptosis in human PC3 cells assessed as early apoptotic cells at 0.5 uM after 48 hrs by annexin V-FITC/propidium iodide staining-based flow cytometric method (reference value: 4.7%); type: functional
[25] = test system: PC-3; experiment: Induction of apoptosis in human PC3 cells assessed as early apoptotic cells at 2.5 uM after 48 hrs by annexin V-FITC/propidium iodide staining-based flow cytometric method (reference value: 4.7%); type: functional
[26] = test system: PC-3; experiment: Induction of apoptosis in human PC3 cells assessed as late apoptotic cells at 0.1 uM after 48 hrs by annexin V-FITC/propidium iodide staining-based flow cytometric method (reference value: 1.3%); type: functional
[27] = test system: PC-3; experiment: Induction of apoptosis in human PC3 cells assessed as late apoptotic cells at 0.5 uM after 48 hrs by annexin V-FITC/propidium iodide staining-based flow cytometric method (reference value: 1.3%); type: functional
[28] = test system: PC-3; experiment: Induction of apoptosis in human PC3 cells assessed as late apoptotic cells at 2.5 uM after 48 hrs by annexin V-FITC/propidium iodide staining-based flow cytometric method (reference value: 1.3%); type: functional
[29] = test system: PC-3; experiment: Upregulation of Bax levels in human PC3 cells at 0.1 to 2.5 uM after 48 hrs by Western blot method; type: functional, cell-based
In short: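 Bax protein measured by Western blot in PC-3 cells after 48 h at 0, 0.1, 0.5 or 2.5 μM: RIPA lysis, SDS-PAGE, nitrocellulose transfer, overnight primary antibody at 4 °C, ECL detection.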

[30] = test system: PC-3; experiment: Antimigratory activity in human PC3 cells at 0.1 to 2.5 uM after 48 hrs by Hoechst 33258 staining-based transwell assay; type: functional, cell-based
In short: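 Transwell migration: upper chamber holds 10^4 PC-3 cells in medium with 1% FBS plus 0, 0.1, 0.5 or 2.5 μM compound. Lower chamber holds medium with 20% FBS as chemoattractant. After 48 h both chambers washed with PBS, stained with Hoechst 33258, and migrated cells counted by high-content imaging. Three independent experiments.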

[31] = test system: PC-3; experiment: Upregulation of Axin levels in human PC3 cells after 48 hrs by Western blot method; type: functional, cell-based
In short: (§5)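 Wnt pathway proteins probed by Western blot in PC-3 cells after 48 h at 0, 0.1, 0.5 or 2.5 μM. RIPA lysis, SDS-PAGE, nitrocellulose, overnight primary antibody at 4 °C, ECL detection. Expression quantified from three independent experiments.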

[32] = test system: PC-3; experiment: Downregulation of beta-catenin levels in human PC3 cells after 48 hrs by Western blot method; type: functional, cell-based; in short: as §5
[33] = test system: PC-3; experiment: Downregulation of TCF4 levels in human PC3 cells after 48 hrs by Western blot method; type: functional, cell-based; in short: as §5
[34] = molecular target: Myc proto-oncogene protein (Homo sapiens) (UniProt P01106); experiment: Inhibition of c-Myc expression in human PC3 cells after 48 hrs by Western blot analysis
Chain of Myc proto-oncogene protein (Homo sapiens) (P01106 whole entry): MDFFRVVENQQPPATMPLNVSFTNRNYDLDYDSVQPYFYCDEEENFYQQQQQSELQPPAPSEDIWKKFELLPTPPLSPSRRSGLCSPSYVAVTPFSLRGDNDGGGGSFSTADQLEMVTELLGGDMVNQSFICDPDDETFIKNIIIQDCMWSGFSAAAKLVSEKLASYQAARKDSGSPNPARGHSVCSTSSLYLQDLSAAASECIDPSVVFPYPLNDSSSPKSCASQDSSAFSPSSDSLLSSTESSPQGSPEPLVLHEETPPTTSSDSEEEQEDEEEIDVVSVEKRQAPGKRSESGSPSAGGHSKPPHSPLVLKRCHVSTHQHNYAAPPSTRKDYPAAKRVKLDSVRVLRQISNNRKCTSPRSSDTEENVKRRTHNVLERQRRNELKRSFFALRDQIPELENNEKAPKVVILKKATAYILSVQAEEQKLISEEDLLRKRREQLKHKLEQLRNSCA

SMILES: COc1ccc(-c2coc3cc(OCCCBr)ccc3c2=O)cc1
- IC50 [1]: 64.9 µM
- IC50 [2]: 39.7 µM
- IC50 [3]: 62.6 µM

SMILES: COc1ccc(-c2coc3cc(O)ccc3c2=O)cc1 [FORMONONETIN]
- IC50 [1]: > 100 µM
- IC50 [2]: > 100 µM
- IC50 [3]: 57 µM

SMILES: COc1ccc(-c2coc3cc(OCCCSC(=S)N4CCCC4)ccc3c2=O)cc1
- IC50 [1]: 40 µM
- IC50 [2]: 30.8 µM
- IC50 [3]: 19.4 µM

SMILES: COc1ccc(-c2coc3cc(OCCCSC(=S)N4CCN(C(C)=O)CC4)ccc3c2=O)cc1
- IC50 [1]: 39.4 µM
- IC50 [2]: 24.7 µM
- IC50 [3]: 4.31 µM

SMILES: CCN1CCN(C(=S)SCCCOc2ccc3c(=O)c(-c4ccc(OC)cc4)coc3c2)CC1
- IC50 [1]: 54 µM
- IC50 [2]: 36.9 µM
- IC50 [3]: 7.08 µM

SMILES: COc1ccc(-c2coc3cc(OCCSC(=S)N4CCN(C(=O)OC(C)(C)C)CC4)ccc3c2=O)cc1
- IC50 [1]: 11.6 µM
- IC50 [2]: 4.09 µM
- IC50 [3]: 3.64 µM

SMILES: COc1ccc(-c2coc3cc(OCCCCSC(=S)N4CCN(C(=O)OC(C)(C)C)CC4)ccc3c2=O)cc1
- IC50 [1]: 31.3 µM
- IC50 [2]: 8.84 µM
- IC50 [3]: 4.61 µM

SMILES: COc1ccc(-c2coc3cc(OCCCSC(=S)N4CCN(C(=O)OC(C)(C)C)CC4)ccc3c2=O)cc1
- IC50 [1]: 6.07 µM
- IC50 [2]: 3.54 µM
- Activity [3]: Dose-dependent effect
- IC50 [3]: 1.97 µM
- IC50 [4]: > 100 µM
- growth inhibition (GI) [5]: Active
- Activity [6]: 6%
- Activity [7]: Dose-dependent effect
- inhibition [8]: Dose-dependent effect
- inhibition [9]: Dose-dependent effect
- Activity [10]: Dose-dependent effect
- inhibition [11]: Dose-dependent effect
- Activity [12]: 55.6%
- Activity [13]: 26.75%
- Activity [14]: 17.3%
- Activity [15]: 61.29%
- Activity [16]: 29.69%
- Activity [17]: 9.1%
- Activity [18]: 83.32%
- Activity [19]: 10.33%
- Activity [20]: 3.66%
- Activity [21]: Dose-dependent effect
- Activity [22]: Dose-dependent effect
- Activity [23]: 6.2%
- Activity [24]: 5.7%
- Activity [25]: 5.5%
- Activity [26]: 1.1%
- Activity [27]: 1.3%
- Activity [28]: 0.9%
- Activity [29]: inactive
- Activity [30]: Dose-dependent effect
- Activity [31]: Dose-dependent effect
- Activity [32]: Dose-dependent effect
- Activity [33]: Dose-dependent effect
- inhibition [34]: Dose-dependent effect

SMILES: COc1ccc(-c2coc3cc(OCCCSC(=S)N4CCN(c5ccccn5)CC4)ccc3c2=O)cc1
- IC50 [1]: 42 µM
- IC50 [2]: 38.3 µM
- IC50 [3]: 17.4 µM

SMILES: COc1ccc(-c2coc3cc(OCCCSC(=S)N4CCN(Cc5ccccc5)CC4)ccc3c2=O)cc1
- IC50 [1]: 43.8 µM
- IC50 [2]: 25.3 µM
- IC50 [3]: 14.9 µM

SMILES: COc1ccc(-c2coc3cc(OCCCSC(=S)N4CCN(C)CC4)ccc3c2=O)cc1
- IC50 [1]: 21.9 µM
- IC50 [2]: 24.2 µM
- IC50 [3]: 2.21 µM

SMILES: O=c1[nH]cc(F)c(=O)[nH]1 [FLUOROURACIL]
- IC50 [1]: 7.21 µM
- IC50 [2]: 10.3 µM
- IC50 [3]: 29.3 µM

SMILES: COc1ccc(-c2coc3cc(OCCBr)ccc3c2=O)cc1
- IC50 [1]: > 100 µM
- IC50 [2]: 55.1 µM
- IC50 [3]: 41.9 µM

SMILES: COc1ccc(-c2coc3cc(OCCCCCBr)ccc3c2=O)cc1
- IC50 [1]: > 100 µM
- IC50 [2]: 59.1 µM
- IC50 [3]: 44.8 µM

SMILES: COc1ccc(-c2coc3cc(OCCCSC(=S)N4CCOCC4)ccc3c2=O)cc1
- IC50 [1]: 49.6 µM
- IC50 [2]: 34 µM
- IC50 [3]: 27.4 µM

SMILES: COc1ccc(-c2coc3cc(OCCCCBr)ccc3c2=O)cc1
- IC50 [1]: 52.7 µM
- IC50 [2]: 66.3 µM
- IC50 [3]: 55.6 µM
